TDP2 inh: TDP2 (human) inhibition, absorbance primary screen; inhibition, % at 12.8 µM; O95551; 0.34% of 370,000 active; recombinant TDP2, T5PNP hydrolysis, p-nitrophenol absorbance 415 nm; AID 720702;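 active = inhibition above the mean of all tested compounds plus 3 SD, set per campaign, cut at about 25% in these data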
Target sequence (O95551 whole entry, looked up): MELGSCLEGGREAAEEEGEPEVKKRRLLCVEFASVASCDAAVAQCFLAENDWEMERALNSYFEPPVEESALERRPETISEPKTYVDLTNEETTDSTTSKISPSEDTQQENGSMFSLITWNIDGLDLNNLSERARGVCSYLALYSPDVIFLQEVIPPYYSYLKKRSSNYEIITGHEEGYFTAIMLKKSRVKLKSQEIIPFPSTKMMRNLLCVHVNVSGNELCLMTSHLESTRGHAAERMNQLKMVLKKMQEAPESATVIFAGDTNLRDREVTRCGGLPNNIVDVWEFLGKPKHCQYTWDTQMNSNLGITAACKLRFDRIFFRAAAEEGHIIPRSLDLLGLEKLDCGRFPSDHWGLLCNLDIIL
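test system = human TDP2 enzyme | input = TDP2 enzyme at 120 nM final | medium = 50 mM Tris-HCl pH 7.5 with Mg2+, KCl, DTT, BSA | also added = T5PNP substrate, 5 mM | times = 2 h at 37 °C | technique = epi absorbance | benchmarks = high control without enzyme, low control DMSO plus TDP2 | replication = each compound tested once, singlicate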
NSD2 inh: inhibitors of human histone methyltransferase NSD2 | 0.54% of 310,000 active | inhibition, % at 12.5 µM | NSD2 peptide methylation, AlphaScreen, 120 min; in the data active = inhibition above about 50%
LEDGF integ inh: blocks HIV-1 LEDGF/p75-dependent DNA integration; TR-FRET IN-LEDGF/p75 DNA integration, Eu/Cy5; inhibition, % at 3.7 µM; 0.64% of 370,000 active; AID 743269;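 active = inhibition above the screen-wide mean plus 3 SD, cut at about 13% in these data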;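 also: signal is the Cy5 over europium emission ratio at 671 and 618 nm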
UCH37 DUB inh: human UCH37 deubiquitinating enzyme inhibition | 0.33% of 330,000 active | AID 588478 | Q9Y5K5 | purified proteasome/UCH37, Ub-AMC cleavage fluorescence | inhibition, % (concentration not given with the values);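 active = mean inhibition over replicate wells above about 20%, limit read from the data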
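Material: human UCH37 enzyme supplied as purified proteasome complex. Measure: % inhibition of Ub-AMC cleavage fluorescence. Medium: pH 7.4 Tris-HCl (50 mM) with ovalbumin, ATP-MgCl2, DTT. Times: 30 min preincubation with enzyme, 25 min cleavage at room temperature. Detection: AMC fluorescence intensity at 355/460 nm.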
Casp6 inh: blocks human caspase-6 cleavage activity | purified caspase-6, Z-VEID-R110 cleavage fluorescence | inhibition, % at 12.5 µM | 0.53% of 350,000 active | AID 686996;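 active = mean inhibition across replicates at least about 35%, with every replicate also reaching that limit, limit read from the data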
Target sequence (P55212 24-179 limits assumed): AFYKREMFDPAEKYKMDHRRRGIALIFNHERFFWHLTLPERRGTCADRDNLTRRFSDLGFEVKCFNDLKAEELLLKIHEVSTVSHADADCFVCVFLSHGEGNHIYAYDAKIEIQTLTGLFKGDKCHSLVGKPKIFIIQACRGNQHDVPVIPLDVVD
Target sequence (P55212 194-293 limits assumed): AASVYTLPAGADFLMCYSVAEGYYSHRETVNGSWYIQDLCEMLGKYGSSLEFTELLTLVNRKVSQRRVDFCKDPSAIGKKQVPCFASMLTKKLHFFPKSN
IN multimer act: activates HIV-1 integrase multimerization in LEDGF counter-screen; shares compounds with LEDGF integ inh; TR-FRET HIV-1 integrase multimerization, biochemical; activation, % at 7.7 µM; 17% of 2,000 active; AID 1053131; in the data active = activation above about 8.9%
TR-FRET interf: counter-screen for LEDGF/p75 integration inhibitors: TR-FRET optical interference | shares compounds with LEDGF integ inh | TR-FRET optical interference counterscreen, HIV-1 IN multimerization | inhibition, % at 7.7 µM | 2,000 tested, under 10 active | AID 1053135;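 active = inhibition above the mean over all tested compounds plus 3 SD, which no compound reached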
LEDGF integ conf: LEDGF/p75-dependent HIV-1 integration inhibition, confirmation | TR-FRET LEDGF/p75-dependent HIV-1 integration, biochemical | AID 1053136 | shares compounds with LEDGF integ inh | inhibition, % at 3.7 µM | 36% of 2,000 active; in the data active = inhibition above about 14%
AlphaScreen art: AlphaScreen assay artifact in NSD2 counter-screen; AC35, µM (highest dose often 10 µM); 9.4% of 1,500 active; shares compounds with NSD2 inh; AlphaScreen artifact counterscreen, preloaded methylated H4 peptide; call rule not given here
Of the large screens only hits and unclear results are named; the others gave an inactive call (follow-up assays come after a bar, where shown). In the library only some 1.3% were active in any assay of this set; here they are far more common.

O=C(Nc1ccccc1N1CCOCC1)c1ccc(F)c(S(=O)(=O)N2CCOCC2)c1	none
CC1NC(=O)NC1CCCCCC(=O)Nc1ccc(F)cc1 (configuration not stated)	NSD2 inh 103, LEDGF integ inh 84 | IN multimer act inactive | TR-FRET interf inactive | LEDGF integ conf 93 | AlphaScreen art 1.9µM
O=C1CCCC(O)=C1N=Nc1ccc(C(=O)O)cc1	NSD2 inh 96, LEDGF integ inh 22, Casp6 inh 38 | IN multimer act 37 | TR-FRET interf inactive | LEDGF integ conf 32 | AlphaScreen art inactive
CCn1cc(C=NNC(=O)c2c[nH]c3ccccc23)c(C)n1	none (no result: TDP2 inh, NSD2 inh, LEDGF integ inh, Casp6 inh)
CC(Oc1ccc(Cl)cc1Cl)C(=O)NCCCCc1ccccc1 (configuration not stated)	none (no result: Casp6 inh)
NS(=O)(=O)c1ccc(N/N=C/c2ccc(O)c(O)c2O)c([N+](=O)[O-])c1	NSD2 inh 73, LEDGF integ inh 72, Casp6 inh 68 (no result: UCH37 DUB inh) | IN multimer act 33 | TR-FRET interf inactive | LEDGF integ conf 85 | AlphaScreen art inactive
CCOc1cc(N2CCOCC2)c(OCC)cc1NC(C)C(=O)N1CCN(CC)CC1 (configuration not stated)	TDP2 inh 45, NSD2 inh 90, LEDGF integ inh 63, Casp6 inh 70 | IN multimer act inactive | TR-FRET interf inactive | LEDGF integ conf inactive | AlphaScreen art inactive
CON=CC(=NNc1ccc(OC)cc1)C(=O)c1ccc(OC)cc1	none (no result: TDP2 inh, NSD2 inh, LEDGF integ inh, Casp6 inh)
COc1ccc(S(=O)(=O)N2CCOCC2)cc1C(=O)Nc1cc(C)on1	LEDGF integ inh 86 (no result: Casp6 inh) | IN multimer act inactive | TR-FRET interf inactive | LEDGF integ conf inactive
COc1ccccc1CNC(=O)C(NC(=O)c1ccccc1)C(C)C (configuration not stated)	none
COc1ccc(Br)cc1/C=c1\sc2nc(-c3ccco3)nn2c1=O	LEDGF integ inh 24 (no result: UCH37 DUB inh, Casp6 inh) | IN multimer act inactive | TR-FRET interf inactive | LEDGF integ conf 15
COc1ccc(N2CCN(C(=O)c3ccc4c(c3)[nH]c(=S)n3c5ccccc5nc43)CC2)cc1	LEDGF integ inh 15 | IN multimer act inactive | TR-FRET interf inactive | LEDGF integ conf inactive
Cc1ccc(-n2c(-c3cc(-c4ccco4)[nH]n3)n[nH]c2=S)c(Br)c1	none
C/C(=C\C(=O)c1ccccc1)Nc1ccc(O)cc1	NSD2 inh 78, LEDGF integ inh 20 (no result: Casp6 inh) | IN multimer act inactive | TR-FRET interf inactive | LEDGF integ conf inactive | AlphaScreen art inactive
Cc1cc(=O)oc(C)c1C(=O)Nc1cccc2ccccc12	LEDGF integ inh 30 (no result: Casp6 inh) | IN multimer act inactive | TR-FRET interf inactive | LEDGF integ conf inactive
COc1cccc(CNc2ccccn2)c1O	none (no result: UCH37 DUB inh)
O=[N+]([O-])c1ccccc1NC(=S)N/N=C/c1ccc(O)c(O)c1	NSD2 inh 117, LEDGF integ inh 46, Casp6 inh 53 (no result: UCH37 DUB inh) | IN multimer act 11 | TR-FRET interf inactive | LEDGF integ conf 71 | AlphaScreen art 1.8µM
Cc1cc(-c2n[nH]c(=S)n2N=Cc2sccc2C)n[nH]1	none (no result: TDP2 inh, NSD2 inh, LEDGF integ inh, Casp6 inh)
CCCc1cnc(Nc2nc(C(N)Cc3ccc(OC)cc3)cs2)nc1 (configuration not stated)	LEDGF integ inh 13 (no result: UCH37 DUB inh) | IN multimer act inactive | TR-FRET interf inactive | LEDGF integ conf inactive
O=C1c2cccc3c2N(CCC3)C(=O)C1(F)c1ccccc1 (configuration not stated)	LEDGF integ inh 14 | IN multimer act inactive | TR-FRET interf inactive | LEDGF integ conf inactive
CC1=NN(c2ccc([N+](=O)[O-])cc2)C(=O)C1	none (no result: TDP2 inh, LEDGF integ inh)
CC1C/C(=C/c2cccs2)C(=O)/C(=C/c2cccs2)C1 (configuration not stated)	LEDGF integ inh 29 | IN multimer act inactive | TR-FRET interf inactive | LEDGF integ conf inactive
O=C(O)COc1ccc(Br)cc1C=NO	none (no result: TDP2 inh, NSD2 inh, LEDGF integ inh, Casp6 inh)
CCOC(=O)NN=Cc1c(F)cccc1F	none (no result: TDP2 inh, NSD2 inh, LEDGF integ inh, Casp6 inh)
COc1ccc(S(=O)(=O)N2CCCCC2)cc1C(=O)Nc1cc(C)on1	none (no result: NSD2 inh)
CC1=C(C)C(=O)N(c2ccccn2)C1=O	none (no result: Casp6 inh)
CCN(CC)CCCNc1nc2ccccc2c2[nH]c3ccc(OC)cc3c12	NSD2 inh 56, LEDGF integ inh 19 (no result: UCH37 DUB inh) | IN multimer act inactive | TR-FRET interf inactive | LEDGF integ conf 34 | AlphaScreen art inactive
Cn1ncc(C#N)c1N=CN1CCOCC1	none (no result: TDP2 inh, NSD2 inh, LEDGF integ inh, Casp6 inh)
Cc1ccccc1OCC(=O)NN=Cc1c(C)nn(-c2ccccc2)c1Cl	none (no result: TDP2 inh, NSD2 inh, LEDGF integ inh, Casp6 inh)
O=C(Cc1ccccc1)NN=Cc1cccnc1	none (no result: TDP2 inh, NSD2 inh, LEDGF integ inh, Casp6 inh)
CN(C)S(=O)(=O)c1cccc(NC(=S)N/N=C/c2ccc(O)c(O)c2O)c1	LEDGF integ inh 55, Casp6 inh 38 (no result: UCH37 DUB inh) | IN multimer act 19 | TR-FRET interf inactive | LEDGF integ conf 41
O=c1[nH]c(C(=NO)c2ccccc2)no1	none (no result: TDP2 inh, NSD2 inh, LEDGF integ inh, Casp6 inh)
COc1ccc(/C=N/NC(=O)c2cc(O)c(O)c(O)c2)cc1Cn1cc([N+](=O)[O-])cn1	NSD2 inh 73, LEDGF integ inh 69, Casp6 inh 62 (no result: UCH37 DUB inh) | IN multimer act 54 | TR-FRET interf inactive | LEDGF integ conf 87 | AlphaScreen art 8.6µM
Oc1ccc(/C=N/N=C(c2ccccc2)c2ccccc2)c(O)c1O	NSD2 inh 76, LEDGF integ inh 41 (no result: UCH37 DUB inh, Casp6 inh) | IN multimer act 21 | TR-FRET interf inactive | LEDGF integ conf 84 | AlphaScreen art 4.2µM
O=C(COC(=O)c1cncc(Br)c1)NCc1ccco1	LEDGF integ inh 16 (no result: Casp6 inh) | IN multimer act inactive | TR-FRET interf inactive | LEDGF integ conf 29
CC(=O)c1ccc(OCC(C)C)c(CC(C(N)=O)C(N)=O)c1	none
